We go through two compounds from article PMC3729352 (Pharmacological research : the official journal of the …, 2011).

The target in one data set is T1, ABCG2 (Mus musculus, UniProt Q7TMS5).
T1 sequence (Q7TMS5 1-657): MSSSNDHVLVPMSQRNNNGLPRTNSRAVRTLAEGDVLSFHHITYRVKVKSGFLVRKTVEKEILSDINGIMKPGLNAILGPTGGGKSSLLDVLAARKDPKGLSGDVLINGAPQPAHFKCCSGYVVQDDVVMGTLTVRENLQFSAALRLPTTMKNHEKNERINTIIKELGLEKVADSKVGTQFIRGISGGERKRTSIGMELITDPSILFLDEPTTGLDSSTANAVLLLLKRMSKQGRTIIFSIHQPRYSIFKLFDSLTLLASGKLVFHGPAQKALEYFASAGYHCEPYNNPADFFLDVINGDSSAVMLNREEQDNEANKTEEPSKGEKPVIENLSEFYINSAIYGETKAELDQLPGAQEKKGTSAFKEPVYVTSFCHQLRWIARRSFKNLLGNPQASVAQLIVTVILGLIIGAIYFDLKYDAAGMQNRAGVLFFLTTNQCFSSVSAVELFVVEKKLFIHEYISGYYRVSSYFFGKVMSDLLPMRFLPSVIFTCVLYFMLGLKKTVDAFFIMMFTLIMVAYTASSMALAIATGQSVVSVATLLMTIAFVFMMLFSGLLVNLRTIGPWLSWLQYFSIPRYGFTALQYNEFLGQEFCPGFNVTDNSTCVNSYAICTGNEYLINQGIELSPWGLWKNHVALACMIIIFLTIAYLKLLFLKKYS
In kind it is in vivo. The settings on record: Ko143 0, 1, 3 and 10 mg-kg^−1 i.p., 20 min prior to URB937 25 mg-kg^−1 s.c., ex vivo 1 h after URB937.

In another data set the target is T2, mouse Abcg2 (Mus musculus, UniProt Q7TMS5).
T2 sequence (Q7TMS5 1-657): T1 sequence (Q7TMS5 1-657)
Put plainly: Transepithelial transport across MDCKII monolayers over-expressing mouse Abcg2. Type of data set: in vitro ADME.

The target of another data set is T3, human ABCG2 (Homo sapiens, UniProt Q9UNQ0).
T3 sequence (Q9UNQ0 1-655): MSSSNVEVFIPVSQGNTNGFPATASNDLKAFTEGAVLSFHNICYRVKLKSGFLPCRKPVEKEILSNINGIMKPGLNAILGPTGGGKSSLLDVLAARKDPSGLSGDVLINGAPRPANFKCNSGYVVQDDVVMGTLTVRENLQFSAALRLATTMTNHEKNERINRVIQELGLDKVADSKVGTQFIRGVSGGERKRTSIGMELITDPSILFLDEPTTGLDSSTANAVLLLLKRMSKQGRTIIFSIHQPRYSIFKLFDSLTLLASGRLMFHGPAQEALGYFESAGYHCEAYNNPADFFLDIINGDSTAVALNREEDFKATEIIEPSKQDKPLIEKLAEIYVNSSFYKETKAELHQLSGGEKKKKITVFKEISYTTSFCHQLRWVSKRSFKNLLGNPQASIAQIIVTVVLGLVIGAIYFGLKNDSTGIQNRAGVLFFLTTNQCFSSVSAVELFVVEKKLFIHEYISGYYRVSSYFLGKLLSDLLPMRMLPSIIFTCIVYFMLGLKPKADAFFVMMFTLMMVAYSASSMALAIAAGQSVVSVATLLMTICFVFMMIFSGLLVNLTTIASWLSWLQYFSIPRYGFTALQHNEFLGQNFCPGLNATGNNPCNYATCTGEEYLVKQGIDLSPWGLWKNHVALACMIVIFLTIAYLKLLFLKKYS

The target in data set [1] is T4, FAAH (Mus musculus, UniProt O08914).
T4 sequence (O08914 1-579): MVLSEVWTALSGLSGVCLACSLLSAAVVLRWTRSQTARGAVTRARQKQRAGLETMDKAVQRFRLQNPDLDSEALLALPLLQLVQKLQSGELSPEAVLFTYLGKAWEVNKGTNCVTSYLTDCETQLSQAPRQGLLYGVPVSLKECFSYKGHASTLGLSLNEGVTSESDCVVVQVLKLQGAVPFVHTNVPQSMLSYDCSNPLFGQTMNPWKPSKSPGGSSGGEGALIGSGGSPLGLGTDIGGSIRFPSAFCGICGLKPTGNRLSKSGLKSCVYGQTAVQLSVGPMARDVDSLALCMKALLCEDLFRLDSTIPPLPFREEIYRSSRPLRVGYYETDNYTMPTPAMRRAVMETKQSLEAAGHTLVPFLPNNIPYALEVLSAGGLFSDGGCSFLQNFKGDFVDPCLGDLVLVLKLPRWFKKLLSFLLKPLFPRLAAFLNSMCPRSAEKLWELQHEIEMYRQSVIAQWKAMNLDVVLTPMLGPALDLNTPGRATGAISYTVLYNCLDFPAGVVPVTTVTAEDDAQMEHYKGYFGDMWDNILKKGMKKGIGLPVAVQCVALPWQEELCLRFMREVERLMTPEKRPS
Nature of the data set: Ex vivo FAAH activity in tissues of wild-type and Abcg2-/- mice after URB937. To be noted: URB937 25 mg-kg^−1 s.c., 1 h. Summed up: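 Male Abcg2−/− mice (n = 4) and wild-type FVB littermates (n = 5), 9–13 weeks, given test compound at 25 mg-kg−1 s.c. in saline/PEG400/Tween-80 (18:1:1). Killed 1 h later; tissues homogenized in 50 mM Tris-HCl pH 7.5 with 0.32 M sucrose. FAAH assay: 37°C, 30 min, 0.05% BSA, 50 µg protein (100 µg liver), 10 µM anandamide plus [3H]-anandamide. Read-out: aqueous-phase scintillation counting; mean ± SEM.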

In data set [2] the target is T4, FAAH. To be noted: cited from earlier work.
Data set [3] is described as follows: Plasma and tissue levels of URB937 in wild-type and Abcg2-/- mice. In kind it is in vivo, mouse. To be noted: 25 mg-kg^−1 s.c., mean ± SEM; for Level of URB937 in brain / Level of URB937 in kidney / Level of URB937 in liver / Level of URB937 in spinal cord: 1 h; for concentration at 1 h: mouse, plasma, sc, 25 mg-kg^−1, Level of URB937 in plasma. Summed up: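 Dosing: test compound 25 mg-kg−1 s.c. in saline/PEG400/Tween-80 (18:1:1) to Abcg2−/− (n = 4) and wild-type littermates (n = 5); killed at 1 h. Plasma obtained by cardiac puncture and spun 2000 × g. Tissue homogenates and plasma extracted with methanol/chloroform (1:2) containing internal standard. Analysis by ESI-LC/MS on a C18 column with a methanol/water gradient (0.25% acetic acid, 5 mM ammonium acetate) at m/z 377; mean ± SEM.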

A short description of data set [4]: Transepithelial transport across MDCKII parental monolayers. In kind it is in vitro ADME, canine. To be noted: dog, MDCK.

The structures appear in SMILES notation.

Regarding `COc1ccc2c3c([nH]c2c1)[C@H](CC(C)C)N1C(=O)[C@H](CCC(=O)OC(C)(C)C)NC(=O)[C@@H]1C3` [Ko143, reference compound], the “brain FAAH activity” value at ABCG2 is “dose-dependent decrease”. Besides, on mouse Abcg2 (Ko143 1 µM, URB937 5 µM, MDCKII-Abcg2), the “inhibition of Abcg2-mediated transport of URB937” value is on record as “completely inhibited”.
For `NC(=O)c1cccc(-c2cc(OC(=O)NC3CCCCC3)ccc2O)c1` [URB937, cyclohexylcarbamic acid 3'-carbamoyl-6-hydroxybiphenyl-3-yl ester], on human ABCG2, the “increase of relative transport ratio by over-expression vs parental cells” value was ~10 folds. Moreover, at FAAH [1] (Abcg2^−/− mice compared to wild-type), the “reduction in FAAH activity in brain and spinal cord” value is on record as 80%. Besides, the “FAAH activity in liver and kidney tissue” value on FAAH [1] (wild-type and Abcg2^−/− mice) is reported as “nearly abolished”. Also, at FAAH [1] (wild-type mice), the “inhibition of FAAH activity in CNS” value is listed as “almost no inhibition”. Moreover, on FAAH [2] (mouse liver vs mouse brain), the “potency at inhibiting FAAH activity in mouse liver relative to mouse brain” value is 400 times. Besides, the “half-maximal effective dose (ID50), liver FAAH activity” value on FAAH [2] (systemic administration in mice, liver) was 0.1 mg/kg. Also, the “FAAH activity in forebrain, hypothalamus and spinal cord” value at FAAH [2] (systemic administration in mice) is given as “fails to alter”. Further, the efflux ratio at 4 h, 5 µM at mouse Abcg2 (mouse) was determined as 13.6. The “increase of relative transport ratio by over-expression vs parental cells” value on mouse Abcg2 (mouse Abcg2 over-expression) is listed as ~10 folds. Besides, in data set [3] (Abcg2^−/− mice), the “Level of URB937 in brain” value is on record as 1.15 ± 0.04 pmol/mg, the “Level of URB937 in kidney” value came out at 34.97 ± 0.35 pmol/mg, the “Level of URB937 in liver” value stood at 7.75 ± 2.3 pmol/mg and the “Level of URB937 in spinal cord” value is 0.80 ± 0.10 pmol/mg. Further, the concentration at 1 h in data set [3] (Abcg2^−/− mice) was determined as 6.95 ± 0.9 µM. In data set [3] (wild-type mice), the concentration at 1 h is 8.34 ± 1.7 µM, the “Level of URB937 in brain” value turned out to be 0.46 ± 0.12 pmol/mg, the “Level of URB937 in kidney” value was 33.88 ± 3.3 pmol/mg and the “Level of URB937 in liver” value was 7.51 ± 3.1 pmol/mg. In addition, the “Level of URB937 in spinal cord” value in data set [3] (wild-type mice) came out at 0.29 ± 0.04 pmol/mg. Also, the efflux ratio at 4 h, 5 µM in data set [4] turned out to be 1.5.

By efflux ratio is commonly meant the permeability from basolateral to apical divided by that in the opposite direction, in the common usage.
